Results taken from ChEMBL document CHEMBL2384906, “Biological activity, design, synthesis and structure activity relationship of some novel derivatives of curcumin containing sulfonamides” (Eur J Med Chem, 2013).
Converted amounts (≈) assume the structure as drawn. The source made the active and inactive calls. The calls are words filed in the database; no cut-off is given here.

Tests used:
HepG2 = test: Cytotoxicity against human HepG2 cells after 24 hrs by MTT assay; type: functional, cell-based
Method in brief: (§1)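 The MTT assay seeded 5 × 10⁴ cells per well and grew them 24 h in RPMI 1640 with compound at 2.5–200 µM. Medium without cells was the blank and adriamycin the positive control. MTT was added for 4 h at 37 °C, formazan was solubilised, and absorbance was read at 570 nm. IC50 is the concentration that cuts viability 50% against untreated cells.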

Escherichia coli [1] = test: Antimicrobial activity against Escherichia coli ATCC 35218 after 24 hrs by broth micro serial dilution method; type: functional; conditions: ATCC 35218, 24 h
Method in brief: (§2)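 This was broth microdilution in autoclaved Mueller-Hinton broth. 150 µL of compound per well was serially diluted […], and 50 µL of test organism was added. Plates were incubated 24 h at 37 °C and optical density was read.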

Pseudomonas aeruginosa [2] = test: Antimicrobial activity against Pseudomonas aeruginosa ATCC 15499 after 24 hrs by broth micro serial dilution method; type: functional; conditions: ATCC 15499, 24 h; method in brief: as §2
Trichoderma viride [3] = test: Antifungal activity against Trichoderma viride MTCC 1107 assessed as zone of inhibition at 80 uM after 48 hrs by disc diffusion method; type: functional; conditions: MTCC 1107, 48 h, read-out: IZ
Method in brief: (§3)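 Spores from 4-day potato dextrose agar cultures, suspended in sterile water at 1.5 × 10⁵ CFU/mL. 0.2 mL was spread on potato dextrose agar. 5 mm filter-paper discs soaked with test compound were laid on the lawn. Incubation was 48 h at 28 °C, then the inhibition zone was measured in mm. Fluconazole was the positive control and acetone the negative control.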

Staphylococcus aureus [4] = test: Antimicrobial activity against Staphylococcus aureus ATCC 11632 assessed as diameter of inhibition zone at 20 uM after 24 hrs by Kirby -Baur disc diffusion method; type: functional
Method in brief: (§4)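 Kirby-Bauer disc diffusion was used. Acetone stocks (160 µM) were serially doubled down to 80, 40 and 20 µM. 4 µL of each went onto 5 mm sterile paper discs, which were dried 30 min at 50 °C. Inoculum was 1.5 × 10⁸ CFU/mL diluted to 3 × 10² CFU/mL, and 50 µL was spread on Mueller-Hinton agar. After 24 h at 37 °C the inhibition-zone diameter was measured. Ciprofloxacin served as positive control.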

Curvularia lunata [5] = test: Antifungal activity against Curvularia lunata MTCC 581 assessed as zone of inhibition at 80 uM after 48 hrs by disc diffusion method; type: functional; conditions: MTCC 581, 48 h, read-out: IZ; method in brief: as §3
Pseudomonas aeruginosa [6] = test: Antimicrobial activity against Pseudomonas aeruginosa ATCC 15499 assessed as diameter of inhibition zone at 20 uM after 24 hrs by Kirby -Baur disc diffusion method; type: functional; conditions: ATCC 15499, 24 h, read-out: DIZ; method in brief: as §4
Aspergillus niger [7] = test: Antifungal activity against Aspergillus niger MTCC 1108 assessed as zone of inhibition at 20 uM after 48 hrs by disc diffusion method; type: functional; method in brief: as §3
Curvularia lunata [8] = test: Antifungal activity against Curvularia lunata MTCC 581 assessed as zone of inhibition at 40 uM after 48 hrs by disc diffusion method; type: functional; method in brief: as §3
Salmonella typhi [9] = test: Antimicrobial activity against Salmonella typhi ATCC 23564 assessed as diameter of inhibition zone at 20 uM after 24 hrs by Kirby -Baur disc diffusion method; type: functional, Salmonella enterica subsp. enterica serovar Typhi; conditions: Salmonella enterica, ATCC 23564, 24 h; read-out: DIZ
Trichoderma viride [10] = test: Antifungal activity against Trichoderma viride MTCC 1107 after 48 hrs; type: functional; conditions: MTCC 1107, 48 h
Pseudomonas aeruginosa [11] = test: Antimicrobial activity against Pseudomonas aeruginosa ATCC 15499 assessed as diameter of inhibition zone at 40 uM after 24 hrs by Kirby -Baur disc diffusion method; type: functional; conditions: ATCC 15499, 24 h, read-out: DIZ; method in brief: as §4
Bacillus cereus [12] = test: Antimicrobial activity against Bacillus cereus MTCC 7350 after 24 hrs by broth micro serial dilution method; type: functional; conditions: MTCC 7350, 24 h; method in brief: as §2
Aspergillus flavus [13] = test: Antifungal activity against Aspergillus flavus MTCC 1021 assessed as zone of inhibition at 80 uM after 48 hrs by disc diffusion method; type: functional; method in brief: as §3
Staphylococcus aureus [14] = test: Antimicrobial activity against Staphylococcus aureus ATCC 11632 after 24 hrs by broth micro serial dilution method; type: functional; conditions: ATCC 11632, 24 h; method in brief: as §2
Pseudomonas aeruginosa [15] = test: Antimicrobial activity against Pseudomonas aeruginosa ATCC 15499 assessed as diameter of inhibition zone at 80 uM after 24 hrs by Kirby -Baur disc diffusion method; type: functional; conditions: ATCC 15499, 24 h, read-out: DIZ; method in brief: as §4
Salmonella typhi [16] = test: Antimicrobial activity against Salmonella typhi ATCC 23564 assessed as diameter of inhibition zone at 80 uM after 24 hrs by Kirby -Baur disc diffusion method; type: functional, Salmonella enterica subsp. enterica serovar Typhi; conditions: Salmonella enterica, ATCC 23564, 24 h; read-out: DIZ
Aspergillus niger [17] = test: Antifungal activity against Aspergillus niger MTCC 1108 assessed as zone of inhibition at 40 uM after 48 hrs by disc diffusion method; type: functional; method in brief: as §3
Aspergillus flavus [18] = test: Antifungal activity against Aspergillus flavus MTCC 1021 after 48 hrs; type: functional
Trichoderma viride [19] = test: Antifungal activity against Trichoderma viride MTCC 1107 assessed as zone of inhibition at 40 uM after 48 hrs by disc diffusion method; type: functional; conditions: MTCC 1107, 48 h, read-out: IZ; method in brief: as §3
QG-56 = test: Cytotoxicity against human QG56 cells after 24 hrs by MTT assay; type: functional, cell-based; method in brief: as §1
HCT-116 = test: Cytotoxicity against human HCT116 cells after 24 hrs by MTT assay; type: functional, cell-based; method in brief: as §1
Curvularia lunata [20] = test: Antifungal activity against Curvularia lunata MTCC 581 assessed as zone of inhibition at 20 uM after 48 hrs by disc diffusion method; type: functional; method in brief: as §3
Staphylococcus aureus [21] = test: Antimicrobial activity against Staphylococcus aureus ATCC 11632 assessed as diameter of inhibition zone at 40 uM after 24 hrs by Kirby -Baur disc diffusion method; type: functional; method in brief: as §4
Trichoderma viride [22] = test: Antifungal activity against Trichoderma viride MTCC 1107 assessed as zone of inhibition at 20 uM after 48 hrs by disc diffusion method; type: functional; method in brief: as §3
Aspergillus niger [23] = test: Antifungal activity against Aspergillus niger MTCC 1108 after 48 hrs; type: functional; conditions: MTCC 1108, 48 h
Bacillus cereus [24] = test: Antimicrobial activity against Bacillus cereus MTCC 7350 assessed as diameter of inhibition zone at 80 uM after 24 hrs by Kirby -Baur disc diffusion method; type: functional; conditions: MTCC 7350, 24 h, read-out: DIZ; method in brief: as §4
Salmonella typhi [25] = test: Antimicrobial activity against Salmonella typhi ATCC 23564 assessed as diameter of inhibition zone at 40 uM after 24 hrs by Kirby -Baur disc diffusion method; type: functional, Salmonella enterica subsp. enterica serovar Typhi; conditions: Salmonella enterica, ATCC 23564, 24 h; read-out: DIZ
Escherichia coli [26] = test: Antimicrobial activity against Escherichia coli ATCC 35218 assessed as diameter of inhibition zone at 80 uM after 24 hrs by Kirby -Baur disc diffusion method; type: functional; conditions: ATCC 35218, 24 h, read-out: DIZ; method in brief: as §4
Aspergillus niger [27] = test: Antifungal activity against Aspergillus niger MTCC 1108 assessed as zone of inhibition at 80 uM after 48 hrs by disc diffusion method; type: functional; conditions: MTCC 1108, 48 h, read-out: IZ; method in brief: as §3
HeLa = test: Cytotoxicity against human HeLa cells after 24 hrs by MTT assay; type: functional, cell-based; method in brief: as §1
Bacillus cereus [28] = test: Antimicrobial activity against Bacillus cereus MTCC 7350 assessed as diameter of inhibition zone at 40 uM after 24 hrs by Kirby -Baur disc diffusion method; type: functional; method in brief: as §4
Escherichia coli [29] = test: Antimicrobial activity against Escherichia coli ATCC 35218 assessed as diameter of inhibition zone at 20 uM after 24 hrs by Kirby -Baur disc diffusion method; type: functional; method in brief: as §4
Mus musculus = test: Antiinflammatory activity in mouse assessed as inhibition of carrageenan-induced increase in paw volume at 200 mg/kg administered 1 hr prior to carrageenan challenge measured after 3 hrs relative to control; type: functional
Method in brief: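 Mice were fasted 2 h and placed in groups of five. Controls received saline i.p. Phenylbutazone was given at 100 mg/kg i.p., curcumin at 200 mg/kg i.p., and derivatives at 200 mg/kg. After 1 h, 0.1 mL of 1% carrageenan in saline was injected subplantar into the right hind paw. Paw volume was followed by plethysmometer for 3 h, and % inhibition was calculated as (Vc − Vt)/Vc × 100.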

Curvularia lunata [30] = test: Antifungal activity against Curvularia lunata MTCC 581 after 48 hrs; type: functional; conditions: MTCC 581, 48 h
Staphylococcus aureus [31] = test: Antimicrobial activity against Staphylococcus aureus ATCC 11632 assessed as diameter of inhibition zone at 80 uM after 24 hrs by Kirby -Baur disc diffusion method; type: functional; conditions: ATCC 11632, 24 h, read-out: DIZ; method in brief: as §4
Salmonella typhi [32] = test: Antimicrobial activity against Salmonella typhi ATCC 23564 after 24 hrs by broth micro serial dilution method; type: functional, Salmonella enterica subsp. enterica serovar Typhi; conditions: Salmonella enterica, ATCC 23564, 24 h
Escherichia coli [33] = test: Antimicrobial activity against Escherichia coli ATCC 35218 assessed as diameter of inhibition zone at 40 uM after 24 hrs by Kirby -Baur disc diffusion method; type: functional; conditions: ATCC 35218, 24 h, read-out: DIZ; method in brief: as §4

SMILES: COc1cc(/C=C/C(CC(/C=C/c2ccc(O)c(OC)c2)=N/c2ccc(S(N)(=O)=O)cc2)=N\c2ccc(S(N)(=O)=O)cc2)ccc1O
- IC50 (HepG2): > 100 µM
- MIC (Escherichia coli [1]): 40 µM (≈ 27.1 µg/mL)
- MIC (Pseudomonas aeruginosa [2]): 40 µM (≈ 27.1 µg/mL)
- zone of inhibition at 80 µM (Trichoderma viride [3]): 11 mm
- diameter of the inhibition zone (DIZ) (Staphylococcus aureus [4]): inactive
- zone of inhibition at 80 µM (Curvularia lunata [5]): 9 mm
- zone of inhibition at 20 µM (Pseudomonas aeruginosa [6]): 9 mm
- inhibition zone (IZ) (Aspergillus niger [7]): inactive
- inhibition zone (IZ) (Curvularia lunata [8]): inactive
- zone of inhibition at 20 µM (Salmonella typhi [9]): 9 mm
- MIC (Trichoderma viride [10]): 40 µM (≈ 27.1 µg/mL)
- zone of inhibition at 40 µM (Pseudomonas aeruginosa [11]): 11 mm
- MIC (Bacillus cereus [12]): 40 µM (≈ 27.1 µg/mL)
- inhibition zone (IZ) (Aspergillus flavus [13]): inactive
- MIC (Staphylococcus aureus [14]): > 80 µM
- zone of inhibition at 80 µM (Pseudomonas aeruginosa [15]): 18 mm
- zone of inhibition at 80 µM (Salmonella typhi [16]): 16 mm
- inhibition zone (IZ) (Aspergillus niger [17]): inactive
- MIC (Aspergillus flavus [18]): inactive
- zone of inhibition at 40 µM (Trichoderma viride [19]): 10 mm
- IC50 (QG-56): > 100 µM
- IC50 (HCT-116): 100 µM
- inhibition zone (IZ) (Curvularia lunata [20]): inactive
- diameter of the inhibition zone (DIZ) (Staphylococcus aureus [21]): inactive
- inhibition zone (IZ) (Trichoderma viride [22]): inactive
- MIC (Aspergillus niger [23]): > 80 µM
- zone of inhibition at 80 µM (Bacillus cereus [24]): 11 mm
- zone of inhibition at 40 µM (Salmonella typhi [25]): 11 mm
- zone of inhibition at 80 µM (Escherichia coli [26]): 12 mm
- zone of inhibition at 80 µM (Aspergillus niger [27]): 9 mm
- IC50 (HeLa): 100 µM
- diameter of the inhibition zone (DIZ) (Bacillus cereus [28]): inactive
- diameter of the inhibition zone (DIZ) (Escherichia coli [29]): inactive
- inhibition in vivo at 200 mg/kg (Mus musculus): 12.9%
- MIC (Curvularia lunata [30]): > 80 µM
- zone of inhibition at 80 µM (Staphylococcus aureus [31]): 10 mm
- MIC (Salmonella typhi [32]): 40 µM (≈ 27.1 µg/mL)
- zone of inhibition at 40 µM (Escherichia coli [33]): 10 mm
